Screening results (PubChem BioAssay)
Shown are actives, neighbours in structure and some others; about 1.7% of the full set was active somewhere.
procasp3 activ – procaspase-3 (human) activation; hit rate 0.11% among 330,000; activation, % at 8.5 µM; recombinant procaspase-3 D3A, Ac-DEVD-pNA absorbance 405 nm;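 active = activation above the mean of all tested compounds plus 3 SD, cut at about 21% in these data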;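 also: 0% = DMSO alone and 100% = DMSO wells spiked with extra 5 µM PC-3 D3A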
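Assay system – Procaspase-3 D3A mutant, all three cleavage aspartates alanine · Controls – DMSO-only low control, 5 µM PC-3 D3A high control · Schedule – 1 h compound preincubation, 2 h substrate hydrolysis at 25 °C · Signal – 405 nm absorbance of p-nitroaniline, reads at 0 and 120 min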
VIM-2 inh – inhibitors of Pseudomonas aeruginosa VIM-2 metallo-beta-lactamase; inhibition, % at 5.6 µM; purified VIM-2, nitrocefin hydrolysis, epi-absorbance fluorescence; hit rate 0.89% among 290,000;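 active = inhibition above the mean of all tested compounds plus 3 SD, cutoff set per screening run, cut at about 7.5% in these data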;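 also: red hydrolysis product quenches plate fluorescence so inhibitors raise well fluorescence; 0% = enzyme with DMSO and 100% = DMSO without enzyme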
Neddylation inh – cullin neddylation inhibition; calls only at 25 µM; P61081+Q13564; TR-FRET cullin neddylation, biochemical; hit rate 0.58% among 360,000; in the data active = inhibition above about 36%
Target sequence (P61081 whole entry, looked up): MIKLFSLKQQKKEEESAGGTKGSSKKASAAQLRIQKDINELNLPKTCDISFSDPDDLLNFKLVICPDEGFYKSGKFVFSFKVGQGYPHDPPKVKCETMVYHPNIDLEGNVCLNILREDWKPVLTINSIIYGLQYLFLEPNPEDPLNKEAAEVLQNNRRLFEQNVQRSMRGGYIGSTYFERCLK
Target sequence (Q13564 whole entry, looked up): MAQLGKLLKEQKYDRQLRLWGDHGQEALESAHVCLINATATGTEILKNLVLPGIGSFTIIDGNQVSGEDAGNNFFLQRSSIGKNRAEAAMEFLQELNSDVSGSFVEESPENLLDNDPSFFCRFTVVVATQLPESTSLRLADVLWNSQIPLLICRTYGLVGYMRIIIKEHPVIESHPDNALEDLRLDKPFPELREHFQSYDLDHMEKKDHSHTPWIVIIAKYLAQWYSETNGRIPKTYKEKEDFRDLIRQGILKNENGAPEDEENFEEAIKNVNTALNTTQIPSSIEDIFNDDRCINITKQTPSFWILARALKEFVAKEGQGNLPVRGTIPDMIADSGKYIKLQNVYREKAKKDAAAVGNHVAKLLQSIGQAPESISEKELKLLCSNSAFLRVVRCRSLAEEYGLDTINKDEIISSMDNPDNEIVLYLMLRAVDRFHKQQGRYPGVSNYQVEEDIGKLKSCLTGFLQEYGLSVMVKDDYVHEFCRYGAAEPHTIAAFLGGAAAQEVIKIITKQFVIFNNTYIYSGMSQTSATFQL
IMP-1 inhibitor – inhibitors of Pseudomonas aeruginosa IMP-1 metallo-beta-lactamase; purified IMP-1, nitrocefin hydrolysis, epi-absorbance fluorescence; inhibition, % at 5.6 µM; hit rate 0.45% among 290,000; AID 1556;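 active = inhibition above the mean plus 3 SD of all compounds in the same screening run, cut at about 4.5% in these data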;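 also: 0% = IMP-1 with DMSO and 100% = DMSO wells lacking enzyme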
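System: Purified IMP-1 | Read-out basis: Percent enzyme inhibition | Controls: IMP-1 with DMSO as 0%, enzyme-free DMSO as 100% | Replicates: One well per compound | Doses: 5.6 µM nominal single concentration | Detection: Epi-absorbance fluorescence, 480 nm excitation, 530 nm emission | Incubation: 25 °C, 15 min preincubation, 25 min reaction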
PolyA inhibitor – blocks polyadenylation in yeast reporter cells; activity score, % at 12 µM; hit rate 0.02% among 300,000; S. cerevisiae SKY197-pL101 polyadenylation reporter, beta-gal luminescence; efflux-impaired pdr1/pdr3 knockout yeast; score 100 = 6 SD above DMSO; AID 1875;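 active = lowest replicate activity score at least 50, where 100 means six control SD above control mean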;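 also: yeast exposed to compound for 9 h at 30 °C; higher score means more reporter readthrough which indicates perturbed polyadenylation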
proCasp7 act – counter-screen: procaspase-7 (human) activation. hit rate 0.093% among 330,000. recombinant procaspase-7, Ac-DEVD-pNA absorbance 405 nm; D23A/D198A/D206A triple mutant, cannot self-cleave; scale: DMSO 0, 5 µM enzyme 100. AID 463210. P55210. activation, % at 8.5 µM;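 active = percent activation above the screen-wide mean plus 3 SD, cut at about 25% in these data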
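Test system: Procaspase-7 triple mutant (PC-7 D3A). Also added: Ac-DEVD-pNA substrate, 400 µM as added. Schedule: 1 h enzyme–compound preincubation and 2 h substrate reaction, both 25 °C. Signal: p-Nitroaniline absorbance at 405 nm, read at 0 and 120 min. Control set: low DMSO alone, high DMSO plus 5 µM PC-7.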
An asterisk follows results filed as active.

`O=C(CSc1nnnn1-c1ccc(F)cc1)Nc1nc2ccccc2s1` gave procasp3 activ 8, VIM-2 inh -2, Neddylation inh inactive, IMP-1 inhibitor 4.7*, PolyA inhibitor 22 and proCasp7 act 0.
For O=S(=O)(Nc1ccccc1N1CCCCC1)c1ccc(F)cc1 the results were procasp3 activ -3, VIM-2 inh 0, Neddylation inh inactive, IMP-1 inhibitor 4.7*, PolyA inhibitor -20 and proCasp7 act 4.
Screening O=C(CSc1n[nH]c(=O)[nH]c1=O)Nc1ccc(C(=O)O)cc1 returned procasp3 activ -2, VIM-2 inh 1, Neddylation inh inactive, IMP-1 inhibitor 7.7*, PolyA inhibitor -5 and proCasp7 act 1.
For CCn1c(=O)c2cc(C(=O)NCCC(C)C)sc2c2ccccc21 the results were procasp3 activ 6, VIM-2 inh 5, Neddylation inh inactive, IMP-1 inhibitor -2, PolyA inhibitor 17 and proCasp7 act 10.
`CCOC(=O)/C(=C/C=C1\Sc2cc(C)c(C)cc2N1CC)C(C)=O` gave VIM-2 inh 3, Neddylation inh inactive, IMP-1 inhibitor 4.8* and PolyA inhibitor -15.
CC(=O)COc1ccc2oc(=O)cc(-c3cc4ccccc4o3)c2c1 was read as procasp3 activ 1, VIM-2 inh 8.3*, Neddylation inh inactive, IMP-1 inhibitor -2, PolyA inhibitor -13 and proCasp7 act 6.
Cc1ccc(S(=O)(=O)N2CCN(C(=O)CSc3n[nH]c(N)n3)CC2)c(C)c1 was read as procasp3 activ 10, Neddylation inh inactive and proCasp7 act 10.
`Nn1c(SCc2ccc([N+](=O)[O-])cc2)nc2ccccc2c1=O` gave procasp3 activ 0, VIM-2 inh -2, Neddylation inh inactive, IMP-1 inhibitor 7.6*, PolyA inhibitor -24 and proCasp7 act -2.
For CN(/N=C/c1cc(Cl)ccc1O)C1=NS(=O)(=O)c2ccccc21 the results were procasp3 activ 1, VIM-2 inh 10*, Neddylation inh inactive, IMP-1 inhibitor 0, PolyA inhibitor 11 and proCasp7 act -2.
`CCSc1nnc(-c2ccc(S(=O)(=O)NCc3cccs3)cc2)o1` gave procasp3 activ 0, VIM-2 inh -3, Neddylation inh inactive, IMP-1 inhibitor -5 and proCasp7 act 9.
C=CCC[C@@H](CCCCC)OC(=O)/C=C/[C@@H](O)[C@H](O)C[C@@H](O)CC=C was read as Neddylation inh inactive.
Screening COc1cccc(-c2nc(N3CCCCC3C)c3ccccc3n2)c1O (stereo unspecified) returned procasp3 activ 3, VIM-2 inh -2, Neddylation inh inactive, IMP-1 inhibitor -1, PolyA inhibitor -25 and proCasp7 act -8.
CC(C)CC(Nc1ncnc2scc(-c3ccccc3)c12)C(=O)O (stereo unspecified) was read as procasp3 activ -2, VIM-2 inh 3, Neddylation inh inactive, IMP-1 inhibitor 1, PolyA inhibitor 60* and proCasp7 act -5.
COC(=O)COc1ccc(C2Nc3c(Cl)ccc(C(=O)O)c3C3C=CCC32)cc1 (stereo unspecified) was read as procasp3 activ 7, VIM-2 inh -2, Neddylation inh inactive, IMP-1 inhibitor 12*, PolyA inhibitor -8 and proCasp7 act -16.
For Cn1nnnc1SCC(=O)Nc1nn(-c2ccccc2)nc1C(N)=O the results were procasp3 activ -2, VIM-2 inh -3, IMP-1 inhibitor -3, PolyA inhibitor -4 and proCasp7 act 6.
Screening CNC[C@@H](C)NC[C@@H](Cc1ccccc1)NCCc1ccccc1 returned procasp3 activ 3, VIM-2 inh 12*, Neddylation inh inactive, IMP-1 inhibitor 0, PolyA inhibitor 17 and proCasp7 act 2.
N#Cc1ccccc1Cn1c(=O)n(Cc2ccc(C(=O)NCc3ccco3)cc2)c(=O)c2sccc21 was read as procasp3 activ 0, VIM-2 inh -1, Neddylation inh inactive, IMP-1 inhibitor 7.0*, PolyA inhibitor 4 and proCasp7 act 15.
Screening O=S(=O)(Nc1nc2ccccc2[nH]1)c1ccc(Cl)cc1 returned procasp3 activ 8, VIM-2 inh -3, Neddylation inh inactive, IMP-1 inhibitor -1, PolyA inhibitor -4 and proCasp7 act 1.
Screening Cc1ccc(C(=O)Cn2c(=N)n(N)c3ccccc32)cc1 returned procasp3 activ -3, VIM-2 inh 0, Neddylation inh inactive, IMP-1 inhibitor -2, PolyA inhibitor 7 and proCasp7 act 0.
For Cc1ccc(C)c(NC(=S)NCCc2ccc(F)cc2)c1 the results were procasp3 activ 1, VIM-2 inh -2, Neddylation inh inactive, IMP-1 inhibitor 20*, PolyA inhibitor -20 and proCasp7 act 8.
`Cc1[nH]n(-c2ccccc2)c(=O)c1N=Nc1ccc(C(N)=O)cc1` gave procasp3 activ -7, VIM-2 inh 12*, Neddylation inh inactive, IMP-1 inhibitor -2, PolyA inhibitor -37 and proCasp7 act -4.
C[n+]1ccc(/C=C/c2ccc(Br)cc2)cc1 was read as procasp3 activ 1, VIM-2 inh -3, Neddylation inh inactive, IMP-1 inhibitor 8.3*, PolyA inhibitor 17 and proCasp7 act -1.
CCN1CCN(CCCNC(=O)c2cc3c(=O)[nH]c4ccccc4c3s2)CC1 was read as procasp3 activ -8, VIM-2 inh 7, IMP-1 inhibitor -4, PolyA inhibitor 5 and proCasp7 act 6.
CCOC(=O)COc1cc(OCC(=O)OCC)c2c3c(c(=O)oc2c1)CCCC3 was read as VIM-2 inh 9.4*, IMP-1 inhibitor -2 and PolyA inhibitor 4.
For CCOCCn1c(CN2CCN(c3cccc(Cl)c3)CC2)nc2c1c(=O)n(C)c(=O)n2C the results were procasp3 activ 3, VIM-2 inh 1, Neddylation inh inactive, IMP-1 inhibitor -3, PolyA inhibitor inconclusive and proCasp7 act 2.
Cc1[nH]c2ccccc2c1C(=O)COC(=O)c1ccc[n+]([O-])c1 was read as procasp3 activ -6, VIM-2 inh 8.9*, Neddylation inh inactive, IMP-1 inhibitor 2, PolyA inhibitor 1 and proCasp7 act 5.
CC(C)CNC(=O)C1c2ccccc2Oc2ccccc21 was read as procasp3 activ 0, VIM-2 inh -7, Neddylation inh inactive, IMP-1 inhibitor 0, PolyA inhibitor 13 and proCasp7 act 8.
